An excerpt weighted towards active compounds, which were near 2.1% of everything screened.
APJ antag: APJ receptor antagonism; 330,000 compounds, 0.32% hits; AID 2521; inhibition, % at 20 µM; CHO-K1 APJ beta-arrestin complementation, luminescence; P35414;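 active = inhibition above about 40% at 20 µM, limit read from the data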;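 note: cells challenged with 10 nM apelin-13 agonist together with compound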
CCR6 antagonist: blocks CCL20-driven beta-arrestin recruitment at human CCR6; 340,000 compounds, 0.49% hits; CHO-K1 CCR6 PathHunter beta-arrestin, luminescence, CCL20-stimulated; P51684; inhibition, % at 20 µM; AID 493098;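 active = compounds whose inhibition of the agonist-driven luminescence signal at 20 µM reaches about 50%, limit read from the data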;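 note: cells stimulated with CCL20 at 14 nM final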
CXCR6 inh: CXCR6 (human) receptor inhibition; inhibition, % at 20 µM; CHO-K1 PathHunter CXCR6 beta-arrestin, luminescence; O00574; 360,000 compounds, 0.36% hits; AID 602244; in the data active = inhibition above about 34%, passing the limit was not always enough;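 note: antagonist mode with CXCL16 agonist at 10 nM final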
Target sequence (O00574 whole entry, looked up): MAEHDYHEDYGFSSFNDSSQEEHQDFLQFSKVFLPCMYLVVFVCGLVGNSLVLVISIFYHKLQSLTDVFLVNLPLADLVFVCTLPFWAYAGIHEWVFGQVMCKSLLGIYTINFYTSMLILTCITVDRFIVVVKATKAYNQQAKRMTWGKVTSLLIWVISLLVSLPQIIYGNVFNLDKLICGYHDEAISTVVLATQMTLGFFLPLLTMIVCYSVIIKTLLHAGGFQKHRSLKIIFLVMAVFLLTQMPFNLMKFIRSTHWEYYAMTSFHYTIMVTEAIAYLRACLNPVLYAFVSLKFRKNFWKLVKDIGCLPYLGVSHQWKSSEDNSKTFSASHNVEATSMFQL
EBI2 block: EBI2 (human) antagonism | inhibition, % at 5 µM | AID 651636 | EBI2 beta-arrestin recruitment, luminescence, 7a,25-OHC stimulated | P32249 | 360,000 compounds, 0.81% hits; in the data active = inhibition above about 38%;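 note: enzyme fragment complementation signal reports receptor beta-arrestin coupling in cells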
APJ ag: agonists of human APJ apelin receptor; activation, % at 20 µM; P35414; CHO-K1 APJ PathHunter beta-arrestin, luminescence; 0% DMSO wells, 100% apelin; AID 2520; 330,000 compounds, 0.11% hits;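 active = activation more than six SD over the plate average, tested at 20 µM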
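Material: CHO-K1 APJ beta-arrestin complementation cell line; Input: cell density 1000 per well; Incubation: compound stimulation 90 min at 25 °C, detection 60 min; Signal: luminescence from split beta-galactosidase complementation, Galacton Star/Emerald II substrate; Controls: DMSO-only wells as negative, 10 nM Apelin-13 as positive control.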
m5-HT2A agonist: agonists of mouse serotonin 5-HT2A receptor (HTR2A) | 360,000 compounds, 0.66% hits | CHO-K1 mHTR2A beta-arrestin complementation, luminescence; percent of 30 µM serotonin response | activation, % at 7.6 µM;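 active = activation above a run cutoff, the mean activation of all tested compounds plus 3 SD, cut at about 14% in these data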
Numbers stand for hits; - = inactive; . = no result given.

SMILES	APJ antag	CCR6 antagonist	CXCR6 inh	EBI2 block	APJ ag	m5-HT2A agonist
COc1ccc(NC(=S)NC(NC(=O)c2ccc(Cl)cc2Cl)C(Cl)(Cl)Cl)c([N+](=O)[O-])c1 (stereo not given)	-	-	33.3	-	-	-
COc1ccc(C(C)=O)cc1COC(=O)c1cc(C)nc2ccccc12	-	-	-	-	-	-
O=C(Nc1cc(Cl)cc2c1-c1ccc(Cl)cc1C2O)C(Cl)Cl (stereo not given)	.	-	-	44.1	.	-
CCCn1c2ccccc2c2nnc(SCC(=O)Nc3ncccn3)nc21	-	63	43	-	-	-
O=C(CCC(=O)Nc1ccc(F)cc1)N/N=C/c1cc([N+](=O)[O-])ccc1O	-	62	-	-	-	-
O=C(Oc1ccccc1/C=C\C(=O)c1cc2ccccc2o1)c1ccccc1	-	-	-	48	-	-
CC(=O)NCCc1ccc(-c2csc(NC(=O)C3CC(=O)N(C4CCCC4)C3)n2)cc1 (stereo not given)	-	-	-	-	-	-
CNCc1ccccc1Sc1cc(O)ccc1O	-	83.8	-	-	-	-
O=C1C2C(C(=O)N1/N=C/c1cc(Br)cc([N+](=O)[O-])c1O)C1C=CC2C12CC2 (stereo not given)	-	52	-	-	-	-
COc1cccc(C(=O)Nc2cccc3ccccc23)c1OC	-	-	-	-	-	-
COc1cc(OC)cc(C(=O)NC(=S)Nc2cc3oc4ccccc4c3cc2OC)c1	-	-	-	-	-	-
O=C1Nc2ccccc2C1Cc1ccccc1 (stereo not given)	-	-	-	-	-	-
COCCNC(=O)C1(C)CCCN(C(=O)c2ccc(F)cc2Cl)C1 (stereo not given)	.	.	-	-	.	-
Cc1cc(NS(=O)(=O)c2ccc(NC(=S)NC(=O)c3ccc(Cl)cc3Cl)cc2)no1	-	51.7	-	-	-	-
CN(C)CCCN(C(=O)CCOc1ccccc1)c1nc2c(F)cccc2s1	.	-	-	47.6	.	-
O=C(C[C@@H]1CC[C@@H]2[C@H](COC[C@@H](O)CN2Cc2cc(F)ccc2F)O1)NCc1ccc(F)cc1	.	.	.	-	.	-
O=CC(=O)c1ccccc1	-	76	-	-	-	-
Cc1cccc(NC(=O)CCC(=O)N/N=C/c2cc([N+](=O)[O-])ccc2O)c1	-	-	-	-	-	-
COc1ccc(-c2nc(SC(C)C(=O)Nc3ccc(NC(C)=O)cc3)n[nH]2)cc1 (stereo not given)	-	-	-	-	-	-
NC(N)=N/N=C(\N=Nc1ccccc1)c1ccc(Cl)cc1	.	63.4	-	-	.	-
CCOC(=O)C1CCCN(S(=O)(=O)c2ccc(C)cc2)C1 (stereo not given)	-	-	-	-	-	-
CCc1ccc(S(=O)(=O)/N=C2\C=C(Nc3ccc(O)cc3)C(=O)c3ccccc32)cc1	-	57	41	-	-	-
CC(C)c1cc(=O)n2c(nc3ccccc32)[nH]1	-	-	-	-	-	-
COc1cc(/C=N/Nc2nc(C)cc(=O)[nH]2)cc(OC)c1O	-	-	-	-	-	-
COc1ccc([C@H]2CC(=O)C=C(c3cccc(OC)c3OC)C2)cc1OC	-	-	-	-	-	-
SMILES	APJ antag	CCR6 antagonist	CXCR6 inh	EBI2 block	APJ ag	m5-HT2A agonist
Cc1ccc(C)c(OCC(=O)Nc2ccc(N3CCOCC3)cc2)c1	-	-	-	-	-	-
Cc1ccc(N/C(N)=N/c2nc3c(c(=O)[nH]2)CCCC3)c(C)c1	-	-	-	-	-	-
N#Cc1cc(Oc2cccc3cccnc23)c(-n2nnc3ccccc32)cc1C#N	-	-	-	79	-	-
CCOC(=O)C1NN=C(C(=O)c2ccccc2)C1c1ccc(Cl)cc1 (stereo not given)	47	-	-	-	-	-
Cc1cccc(NC(=O)CCC(=O)Nc2nnc(C3CCCCC3)s2)c1	-	-	-	-	-	-
Cc1cc(Cl)ccc1OCC(=O)NC1CCCC1	-	-	-	-	-	-
O=C(NCCN1CCN(c2ccccc2)CC1)C1CCCN(S(=O)(=O)c2cnc[nH]2)C1 (stereo not given)	-	-	-	-	-	30.2
CCOc1ccc(NC(=S)N(Cc2ccc(N(C)C)cc2)Cc2ccco2)cc1	-	-	-	44.3	-	-
CCc1nnc(NC(=O)C2CC(=O)N(Cc3ccccc3)C2)s1 (stereo not given)	-	-	-	-	-	-
O=C(/C=C/c1ccc(Br)cc1)c1ccc(NC2=NCCCS2)cc1	-	-	-	78	-	-
O=S(=O)(Nc1ccc(NS(=O)(=O)c2ccccc2)cc1)c1ccccc1	.	.	-	-	.	-
COc1ccc(C(=O)O/N=C/c2c(C(F)(F)F)nn(C)c2SCc2ccccc2Cl)cc1	-	-	-	50	-	-
COc1ccc(CC(=O)Nc2cccc(-c3nnc(-c4ccccc4)o3)c2)cc1OC	.	-	-	-	.	-
Cc1cc(N(CCO)CCO)ccc1N=Nc1cc(F)ccc1F	61	-	-	-	-	-
CC(CCc1ccccc1)NC(=O)COC(=O)c1ccc(S(C)(=O)=O)c([N+](=O)[O-])c1 (stereo not given)	-	50.3	-	-	-	-
c1ccc(-n2ncc3c(NC4CCCCCC4)ncnc32)cc1	-	-	-	-	-	-
N#CC(C#N)=NNc1ccc([N+](=O)[O-])cc1	-	57	43	-	-	-
CCN1C(=O)CC(c2ccc(OC(C)C)cc2)C1=O (stereo not given)	-	-	-	-	-	-
COc1ccc([N+](=O)[O-])c(S(=O)(=O)c2ccccc2)n1	-	65	59	-	-	-
Cc1c(N/N=C(\C#N)C(=O)c2ccc(Cl)cc2)c(=O)n(-c2ccccc2)n1C	.	81	77	-	.	-
CC(C)(CNS(=O)(=O)c1ccc2c(c1)OCCO2)N1CCOCC1	-	-	-	-	-	-
C=CCn1c(O)c(C2=c3ccccc3=NC2=O)c2ccccc21	-	90.7	71.6	-	-	-
CCOc1ccc(N=C/C=C/c2ccccc2)c(O)c1	-	52	-	-	-	-
O=C1/C(=C\c2ccc(O)cc2)SC(=S)N1/N=C/c1ccc(O)cc1	-	66	47	-	-	-
COc1cc([N+](=O)[O-])cc(/C=N/NC(=O)C(C)Nc2cccc3ccccc23)c1O (stereo not given)	-	-	56	56	-	-
SMILES	APJ antag	CCR6 antagonist	CXCR6 inh	EBI2 block	APJ ag	m5-HT2A agonist
O=S(=O)(N1CCCCC1)N1CCN(CC(O)COc2ccc3cc(Br)ccc3c2)CC1 (stereo not given)	-	-	-	90	-	-
N#Cc1c(C(F)(F)F)cc(-c2cccs2)nc1SCc1cccnc1	-	-	-	-	-	17
Cc1nnc(N=c2ssnc2Cl)o1	-	56	-	41	-	-
NC(N)=N/N=C/c1cc([N+](=O)[O-])ccc1O	-	-	-	-	-	-
COc1ccc(C(=O)Nn2c(SCC(=O)NCC3CCCO3)nc3ccccc3c2=O)cc1 (stereo not given)	-	-	-	-	-	-
COc1ccc(-c2cn(Cc3ccc4c(c3)C(=O)c3ccccc3C4=O)nn2)cc1	-	-	-	-	-	-
CC1CCN(C(=O)COC(=O)c2n[nH]c(=O)c3ccccc23)CC1	-	-	-	-	-	-

Screens as filed in PubChem.
